The values below come from PubChem BioAssay.

Active and inactive are the calls of the source.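 How the source made its calls, unless noted: active means viability loss from added drug above about 55%, and viability with drug at most 40%, in both replicates (limit read from the data, passing the limit was not always enough); inconclusive means both conditions met in only one replicate; inactive means neither replicate meets both conditions.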

A short description of test [1]: reduced viability of SK-BR-3 breast cancer cells – cell-based, 24 h, human, pilot screen (AID 572;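 active means viability at or below 10% of carrier control in both of two separate runs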;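 further: compound exposure lasted between 18 and 24 h rather than exactly 24 h; 100% = carrier-treated control wells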). As to conditions: SK-BR-3 viability, CellTiter-Glo luminescence, at 10 µM, stronger effect = lower value.
The nature of test [2]: HUVEC growth inhibition – cell-based, human, primary screen (AID 575;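 active means viability at or below 30% in both replicate assays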;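 further: 100% = median of untreated cell wells with 0.1% DMSO on each plate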). As to conditions: HUVEC proliferation, CellTiter-Glo luminescence, 72 h; at 10 µM; stronger effect = lower value. The essentials: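 system = HUVEC primary cells | amount = 1250 cells/well | buffer or medium = supplemented EBM, 2% fetal bovine serum | dosing = single-point 10 µM, DMSO 0.1% final | times = 72 h compound incubation | detection = CTG luminescence | read-out = % viability relative to median vehicle-well signal on each plate | control set = vehicle and MePR control wells | format = collagen-coated 384-well format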
For orientation: Cellular ATP, detected with luciferase, serves as a proxy for viable cell number.

Test [3] is described as follows: H69AR cell proliferation blockers – human, duplicate replicates, primary screen (AID 580;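 active means viability at or under a set limit in both replicates, limit being median viability minus 3 SD, cut at about 48% in these data, passing the limit was not always enough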;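 further: 100% = mean luminescence of untreated wells and 0% = no signal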). The settings on record: H69AR lung tumor cells viability, ATP luminescence, 72 h; at 10 µM; stronger effect = lower value.
Test [4] in a line: MRP1 drug-resistance reversers in H69AR cells – cell-based, doxorubicin co-treatment, pilot screen (AID 601). The settings on record: CellTiter-Glo, 72 h, at 10 µM; for differential viability (reversal): stronger effect = higher value.
A short description of test [5]: yeast transport mutant growth inhibition pilot in 384-well plates, post-Golgi transport modulator project (AID 636; in the data active means inhibition above about 31%). The settings on record: absorbance 615 nm, about 18 h, stronger effect = higher value.
Test [6] can be described thus: growth suppression of yeast trafficking mutant, preliminary HTS, modulators of trafficking downstream of Golgi apparatus project, 1536-format plate, OD 615 nm (AID 637; in the data active means inhibition above about 30%). The settings on record: yeast transport mutant growth, absorbance 615 nm, 18 h; stronger effect = higher value.
[7] abbreviates: H69AR cells + 2 uM doxorubicin, measured here: viability with 2 uM doxorubicin, stronger effect = lower value.
Where [8] appears, read: H69AR cells, compound alone cytotoxicity.

In general, viability refers to a read-out of living cells in per cent, often relative to untreated cells. As a reminder, the inhibition is the relative decrease from the control value, in per cent. `Cc1nc(Sc2cccn2C)c(C(F)(F)F)c(=O)[nH]1`: the viability was 105% (inactive) in test [1]; 102% (inactive) in test [2]; 96.3% (inactive) in test [3]; 83.1% in test [4] (setting [7]); 96.3% in test [4] (setting [8]). Moreover, in test [4] (H69AR cells + 2 uM doxorubicin), the differential viability (reversal) is 13.2% (inactive). For the same compound, the values for the inhibition in test [5] and in test [6] were -6.58% (inactive) and 2% (inactive), respectively.
In the case of `CCc1c(C(=O)Nc2ncn(Cc3cccc(C)c3)n2)csc1C`, the viability in test [1] was 105% (inactive); in test [2] it was 112% (inactive); in test [3] it was 85.6% (inactive); in test [4] (setting [7]), 81.3%; in test [4] (setting [8]), 85.6%. Moreover, in test [4] (H69AR cells + 2 uM doxorubicin), the differential viability (reversal) is 4.33% (inactive). For the same compound, the inhibition was -2.84% (inactive) in test [5] and -1.64% (inactive) in test [6].
On to `COc1ccc(OC)c(S(=O)(=O)N2CCC(C(=O)NCc3ccccc3OC)CC2)c1`, for which the viability in test [1] was 101% (inactive); in test [2] it was 97.5% (inactive); in test [3], 103% (inactive); in test [4] (setting [7]) it was 103%; in test [4] (setting [8]), 103%. For the same compound, in test [4] (H69AR cells + 2 uM doxorubicin), the differential viability (reversal) was -0.525% (inactive). The inhibition was 0.55% (inactive) in test [5] and -4.03% (inactive) in test [6].
Turning to `Cc1cc(NC(=O)CSc2nc(C3CCCCC3)nc3ccccc23)no1`, the viability in test [1] was 101% (inactive); in test [2] it was 99.8% (inactive); in test [3] it was 80% (inactive); in test [4] (setting [7]), 63.9%; in test [4] (setting [8]), 80%. The differential viability (reversal) in test [4] (H69AR cells + 2 uM doxorubicin) was 16.2% (inactive). The inhibition in test [5] is -0.8% (inactive); in test [6] it was -2% (inactive).
As to `O=C(NO)c1ccccc1O`, the viability in test [1] is 109% (inactive); in test [2], 86.7% (inactive); in test [3], 105% (inactive); in test [4] (setting [7]), 81.8%; in test [4] (setting [8]), 105%. Further, the differential viability (reversal) in test [4] (H69AR cells + 2 uM doxorubicin) was 23.1% (inactive). Moreover, the inhibition in test [5] was -1.95% (inactive); in test [6], 6.83% (inactive).
As for `COc1ccccc1NC(=O)C(C)NS(=O)(=O)c1ccc(F)cc1` (centres undefined), the viability was 141% (inactive) in test [1]; 89.5% (inactive) in test [2]; 89.2% (inactive) in test [3]; 88.6% in test [4] (setting [7]); 89.2% in test [4] (setting [8]). For the same compound, the differential viability (reversal) in test [4] (H69AR cells + 2 uM doxorubicin) is 0.595% (inactive). In addition, the values for the inhibition in test [5] and in test [6] were -5.58% (inactive) and 0% (inactive), respectively.
Consider `Cc1ccc(C(O)c2nc3ccccc3n2C(C)C)cc1` (centres undefined), for which the viability in test [1] was 62% (inactive); in test [2] it was 101% (inactive); in test [3], 91.5% (inactive); in test [4] (setting [7]) it was 87.8%; in test [4] (setting [8]), 91.5%. Further, in test [4] (H69AR cells + 2 uM doxorubicin), the differential viability (reversal) is 3.7% (inactive). The results for the inhibition in test [5] and in test [6] were -7.53% (inactive) and -5.82% (inactive), respectively.
Take `O=C(NC1CCCC1)C(c1cccs1)N(Cc1ccco1)C(=O)Cn1nnc(-c2cccs2)n1` (centres undefined): the viability is 71% (inactive) in test [1]; 87.3% (inactive) in test [2]; 92.8% (inactive) in test [3]; 94.3% in test [4] (setting [7]); 92.8% in test [4] (setting [8]). In addition, in test [4] (H69AR cells + 2 uM doxorubicin), the differential viability (reversal) was -1.47% (inactive). Besides, the inhibition is -8.22% (inactive) in test [5] and -0.48% (inactive) in test [6].
As to `CCc1ccccc1NC(=O)c1ccoc1C`, the viability in test [1] was 102% (inactive); in test [2], 107% (inactive); in test [3], 101% (inactive); in test [4] (setting [7]) it was 90.2%; in test [4] (setting [8]), 101%. Moreover, in test [4] (H69AR cells + 2 uM doxorubicin), the differential viability (reversal) was 10.8% (inactive). Besides, the inhibition in test [5] was 1.78% (inactive); in test [6], 4.19% (inactive).
As to `CCCC(=O)Nc1nnc(CC(=O)N2CCCC2)s1`, the viability in test [1] was 90% (inactive); in test [2], 113% (inactive); in test [3], 96.9% (inactive); in test [4] (setting [7]), 89.5%; in test [4] (setting [8]), 96.9%. Besides, in test [4] (H69AR cells + 2 uM doxorubicin), the differential viability (reversal) was 7.37% (inactive). The inhibition is -9.73% (inactive) in test [5] and -5.27% (inactive) in test [6].
Consider `CC(=O)N1CCc2cc(S(=O)(=O)NCCC(=O)Nc3cc(C)cc(C)c3)ccc21`, for which the viability is 95% (inactive) in test [1]; 104% (inactive) in test [2]; 95.6% (inactive) in test [3]; 95.3% in test [4] (setting [7]); 95.6% in test [4] (setting [8]). In test [4] (H69AR cells + 2 uM doxorubicin), the differential viability (reversal) was 0.35% (inactive). Besides, the inhibition in test [5] was -4.93% (inactive); in test [6], -4% (inactive).
Consider `CC(C)c1ccc(CNc2ccc(N3CCOCC3)cc2)cc1`, for which the viability is 74% (inactive) in test [1]; 81.7% (inactive) in test [2]; 88.4% (inactive) in test [3]; 87.5% in test [4] (setting [7]); 88.4% in test [4] (setting [8]). In addition, in test [4] (H69AR cells + 2 uM doxorubicin), the differential viability (reversal) was 0.93% (inactive). Moreover, the results for the inhibition in test [5] and in test [6] were -6.89% (inactive) and -5.82% (inactive), respectively.
`O=C(NC1CCCC1)C(NS(=O)(=O)c1cccc2nsnc12)c1ccccc1` (centres undefined): the viability in test [1] was 116% (inactive); in test [2], 103% (inactive); in test [3], 79% (inactive); in test [4] (setting [7]), 81.5%; in test [4] (setting [8]), 79%. Besides, in test [4] (H69AR cells + 2 uM doxorubicin), the differential viability (reversal) was -2.47% (inactive). Further, the inhibition in test [5] is -8.08% (inactive); in test [6] it was 8.18% (inactive).
For `Cc1c(C)[n+](=O)c2c(n1[O-])CCCCC2`, the viability in test [1] is 89% (inactive); in test [2] it was 93.5% (inactive); in test [3], 96% (inactive); in test [4] (setting [7]), 86.3%; in test [4] (setting [8]) it was 96%. In addition, in test [4] (H69AR cells + 2 uM doxorubicin), the differential viability (reversal) is 9.67% (inactive). For the same compound, the inhibition was -1.43% (inactive) in test [5] and -2.3% (inactive) in test [6].
For the compound `OCC(O)CN1CCN(c2ccccc2)CC1` (centres undefined), the viability in test [1] is 119% (inactive); in test [2], 100% (inactive); in test [3], 92.9% (inactive); in test [4] (setting [7]) it was 94.5%; in test [4] (setting [8]), 92.9%. Also, the differential viability (reversal) in test [4] (H69AR cells + 2 uM doxorubicin) was -1.6% (inactive). The results for the inhibition in test [5] and in test [6] were 1.95% (inactive) and 3.83% (inactive), respectively.
On to `CCCNC(=O)NC1C(NC(=O)NCCC)N(C)C(=O)N1C` (centres undefined), for which the viability in test [1] is 86% (inactive); in test [2] it was 104% (inactive); in test [3] it was 105% (inactive); in test [4] (setting [7]), 90.7%; in test [4] (setting [8]), 105%. Moreover, the differential viability (reversal) in test [4] (H69AR cells + 2 uM doxorubicin) was 14.2% (inactive). For the same compound, the results for the inhibition in test [5] and in test [6] were -1.04% (inactive) and -0.49% (inactive), respectively.
As for `O=C(NCCN1CCOCC1)c1ccc(CS(=O)(=O)Cc2ccccc2F)o1`, the viability in test [1] is 59% (inactive); in test [2], 102% (inactive); in test [3], 108% (inactive); in test [4] (setting [7]), 107%; in test [4] (setting [8]), 108%. Also, in test [4] (H69AR cells + 2 uM doxorubicin), the differential viability (reversal) is 0.59% (inactive). Further, the inhibition in test [5] is -3.84% (inactive); in test [6], 1.64% (inactive).
`CC(=O)SCC(=O)N=c1sc2cc(F)ccc2n1C`: the viability is 90.5% (inactive) in test [1]; 75.5% (inactive) in test [2]; 93.4% (inactive) in test [3]; 96.1% in test [4] (setting [7]); 93.4% in test [4] (setting [8]). Also, the differential viability (reversal) in test [4] (H69AR cells + 2 uM doxorubicin) is -2.64% (inactive). Besides, the values for the inhibition in test [5] and in test [6] were -5.26% (inactive) and 7.78% (inactive), respectively.
